# Measured values of several laboratories.
# Each line is one published result; the experiments were not run side by side. pIC50: −log10 of the molar value.
# Effect on: cell growth or viability
Structure (SMILES),cell line,test,conditions,measurement,result
COc1cc2ncnc(NN=C3C(=O)Nc4ccc(C)cc43)c2cc1OC,ZR75,,30 µM,inhibition,40.4%
S=C([S][Au-][P+](CCCCCC[P+]([Au-][S]C(=S)n1cccn1)(c1ccccc1)c1ccccc1)(c1ccccc1)c1ccccc1)n1cccn1,KM12,,,GI50,0.434 µM
Cc1ccc(C(CS(=O)(=O)c2ccccc2)=NNC2=NC(=O)C(=NNc3ccccc3)S2)cc1,WM 266-4,MTT,"100 µM, 48 h",viability,35.7%
Cn1c(=O)c(NN=C2C(=O)Nc3ccc(Br)cc32)nc2ccccc21,ZR75,,30 µM,inhibition,62.1%
O=C(Nc1ccc(C(F)(F)F)cc1)Nc1cccc(C(=O)Nc2ccc3[nH]ncc3c2)c1,KM12,ATP luminescence,72 h,pIC50,4.47
CC#CC(=O)N1CC[C@@H](n2cc(-c3ccc(Oc4c(F)cccc4F)cc3)c3c(N)n[nH]c(=O)c32)C1,JeKo-1,ATP luminescence,72 h,GI50,4.88 µM
CC(C)(C)c1nc(-c2cccc(NS(=O)(=O)c3c(F)cccc3F)c2F)c(-c2ccnc(N)n2)s1,WM 266-4,MTT,"25 µM, 48 h",viability,47.7%
CN1C(=O)/C(=N\NC(=O)c2cc3ccccc3[nH]2)c2cc(F)ccc21,ZR75,,30 µM,inhibition,78.8%
COc1ccc(C2=Nn3c(NN=C4C(=O)Nc5ccc(OC)cc54)nnc3SC2)cc1,SR,SRB,10 µM,inhibition,36%
CCN(CC)CCNC(=O)c1c(C)[nH]c(/C=C2\C(=O)Nc3ccc(F)cc32)c1C,ZR75,,30 µM,inhibition,90.7%
COc1ccc2c(c1)C(=NNc1nnc(Cc3ccccc3)c3ccccc13)C(=O)N2,ZR75,,30 µM,inhibition,30.9%
CN1CCN(c2ccc(C(=O)Nc3n[nH]c4ccc(Cc5cc(F)cc(F)c5)cc34)c(NC3CCOCC3)c2)CC1,KM12,ATP luminescence,72 h,pIC50,4.63
NC(=S)NN=C(CS(=O)(=O)c1ccccc1)c1ccc(F)cc1,WM 266-4,MTT,"100 µM, 48 h",viability,24.4%
Cn1c(=O)c(NN=C2C(=O)Nc3ccc(F)cc32)nc2ccccc21,ZR75,,30 µM,inhibition,22.6%
CN1C(=O)/C(=N\NC(=O)c2cc3ccccc3[nH]2)c2ccccc21,ZR75,,30 µM,inhibition,73.1%
COc1ccc(-c2nc(NN=C3C(=O)Nc4ccc(F)cc43)c3ccccc3n2)cc1OC,ZR75,,30 µM,inhibition,26.5%
CNC(=O)c1cc(Oc2ccc(NC(=O)Nc3ccc(Cl)c(C(F)(F)F)c3)cc2)ccn1,WM 266-4,MTT,"100 µM, 48 h",viability,33.9%
CN1C(=O)/C(=N\NC(=O)c2cc3ccccc3[nH]2)c2cc(Br)ccc21,ZR75,,30 µM,inhibition,90.2%
COc1cccc(Oc2ccccc2NC(=O)CNC(=O)c2cccc3ccccc23)c1,SR,SRB,48 h,GI50,0.115 µM
Cc1ccc2c(c1)C(=NNc1nc3ccccc3n(C)c1=O)C(=O)N2,ZR75,,30 µM,inhibition,71%
CN1C(=O)/C(=N\NC(=O)c2cc3ccccc3[nH]2)c2cc(Cl)ccc21,ZR75,,30 µM,inhibition,81.8%
Cc1ccc(C(CS(=O)(=O)c2ccccc2)=NNc2nc(-c3ccc(OCCCCOc4ccc(-c5csc(NN=C(CS(=O)(=O)c6ccccc6)c6ccc(C)cc6)n5)cc4)cc3)cs2)cc1,WM 266-4,MTT,"25 µM, 48 h",viability,48.8%
Cn1c(=O)c(NN=C2C(=O)Nc3ccccc32)nc2ccccc21,ZR75,,30 µM,inhibition,52.1%
O=C1Nc2ccc(Cl)cc2/C1=N/NC(=O)c1cc2ccccc2[nH]1,ZR75,,30 µM,inhibition,53.9%
Cc1ccc2c(c1)C(=NNc1nnc(Cc3ccccc3)c3ccccc13)C(=O)N2,ZR75,,30 µM,inhibition,69.6%
Cc1ccc(C(CS(=O)(=O)c2ccccc2)=NN=C2N=C(c3ccc(Br)cc3)CS2)cc1,WM 266-4,MTT,"25 µM, 48 h",viability,42.1%
O=C(Nc1ccc(OC(F)(F)F)cc1)Nc1cccc(C(=O)Nc2ccc3[nH]ncc3c2)c1,KM12,ATP luminescence,72 h,pIC50,4.36
